{"data": "Results from different studies", "target": "Calcium/calmodulin-dependent protein kinase type 1B (PNCK, Homo sapiens, UniProt Q6P2M8)", "note": "Each line is one published result; the experiments were not run side by side."}
{"Structure (SMILES)": "CC1=C(C#N)C(c2ccc3c(c2)c(NC(=O)c2ccccc2C)nn3C)C(C#N)=C(C)N1", "test": "cell-free assay, competition with immobilised ligand", "setting": "1 µM", "remaining binding [%]": 85}
{"Structure (SMILES)": "FC(F)(F)Oc1cccc(-c2cnc3ccc(-c4ccncc4)nn23)c1", "test": "cell-free assay, competition with immobilised ligand", "setting": "5 µM", "remaining binding [%]": 100}
{"Structure (SMILES)": "O=C(NCCCN1CCOCC1)c1ccc(Nc2ncc(Cl)c(-c3ccc(Cl)s3)n2)cc1", "test": "binding, competition with immobilised ligand", "setting": "1 µM", "remaining binding [%]": 82}
{"Structure (SMILES)": "CC(=O)N1CCC(c2ccc(C(=O)NC(=N)N)cc2C(F)(F)F)CC1", "test": "cell-free assay, competition with immobilised ligand", "setting": "1 µM", "remaining binding [%]": 100}
{"Structure (SMILES)": "COc1cnc(Nc2cccc(S(N)(=O)=O)c2)nc1N1CCN(c2ccccc2)CC1", "test": "binding, competition with immobilised ligand", "setting": "1 µM", "remaining binding [%]": 92}
{"Structure (SMILES)": "N[C@@H]1CCN(c2nccc(-c3cnn4ncccc34)n2)C1", "test": "binding", "setting": "1 µM", "remaining binding [%]": 100}
{"Structure (SMILES)": "Cc1cnc(Nc2ccc(C(=O)N3CCC(N4CCCC4)CC3)cc2)nc1-c1cc2ccccc2s1", "test": "binding, competition with immobilised ligand", "setting": "1 µM", "remaining binding [%]": 36}
{"Structure (SMILES)": "Nc1ncc2c(n1)-c1c([nH]c3ccc(C#CC4CC4)cc13)CCCC2", "test": "binding, competition with immobilised ligand", "setting": "1 µM", "remaining binding [%]": 79}
{"Structure (SMILES)": "CN(C)c1nccc(-c2cnc3ncccn23)n1", "test": "binding", "setting": "1 µM", "remaining binding [%]": 62}
{"Structure (SMILES)": "O=c1nc(-c2ccccn2)sc2ccccc12", "test": "cell-free assay, competition with immobilised ligand", "setting": "1 µM", "remaining binding [%]": 56}
{"Structure (SMILES)": "CC1CCCN1c1nccc(-c2cnn3ncccc23)n1 (stereo not shown)", "test": "binding", "setting": "1 µM", "remaining binding [%]": 82}
{"Structure (SMILES)": "O=C(Nc1cnc(Oc2ccc(F)cc2)nc1)N1CCc2ncccc2[C@@H]1c1ccc(F)cc1", "test": "cell-free assay, competition with immobilised ligand", "setting": "1 µM", "remaining binding [%]": 100}
{"Structure (SMILES)": "Cc1cnn2ncc(-c3ccnc(N(C)C)n3)c2c1", "test": "binding", "setting": "1 µM", "remaining binding [%]": 97}
{"Structure (SMILES)": "COc1ncc2cc3ccccc3nc2c1C#N", "test": "cell-free assay, competition with immobilised ligand", "setting": "5 µM", "remaining binding [%]": 95}
{"Structure (SMILES)": "O=C(Nc1c[nH]nc1C(=O)NC1CCNCC1)c1cc(F)cc(F)c1", "test": "binding, competition with immobilised ligand", "setting": "1 µM", "remaining binding [%]": 100}
{"Structure (SMILES)": "C[C@@H]1CCN(c2nccc(-c3cnn4ncccc34)n2)C1", "test": "binding", "setting": "1 µM", "remaining binding [%]": 89}
{"Structure (SMILES)": "O=C(c1ccc(Nc2ncc(Cl)c(-c3ccc(Cl)s3)n2)cc1)N1CCC(N2CCCC2)CC1", "test": "binding, competition with immobilised ligand", "setting": "1 µM", "remaining binding [%]": 56}
{"Structure (SMILES)": "CNCc1ccccc1-c1csc([C@H](C)Nc2nc(C)nc3cc(OC)c(OC)cc23)c1", "test": "cell-free assay, competition with immobilised ligand", "setting": "1 µM", "remaining binding [%]": 100}
{"Structure (SMILES)": "COc1ccnn2ncc(-c3ccnc(N(C)C)n3)c12", "test": "binding", "setting": "1 µM", "remaining binding [%]": 100}
